Laboratory results as given in ChEMBL document CHEMBL1135645, “Synthesis and evaluation of analogues of 5'-([(Z)-4-amino-2-butenyl]methylamino)-5'-deoxyadenosine as inhibitors of tumor cell growth, trypanosomal growth, and HIV-1 infectivity” (J Med Chem, 2002).
Blank lines part the entries; values can stand above or below the compound they belong to.

Legend:
L1210 [1] = assay: In Vitro inhibition of L1210 Murine Leukemia Cells by the compound at a dose of 100 uM; assay type: functional; settings: Mus musculus
L1210 [2] = assay: In vitro Anti Neoplastic Activity against L1210 murine leukemia Cell lines; assay type: functional, cell-based; settings: Mus musculus
Method in brief: (§1)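 SRB growth assay. Cell lines were grown as monolayers in RPMI-1640 with 5% FCS, 5% NuSerum IV, 20 mM HEPES and 2 mM glutamine, and seeded at 400–1200 cells/well. They attached for 15–18 h before drug. Ten concentrations over 5 logs were tested, with final DMSO ≤0.25%. Exposure was 72 h at 37 °C. Cells were TCA-fixed, stained with sulforhodamine B and read at OD 570 nm. IC50 is 50% growth inhibition.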

[3] = tested on: Trypanosoma brucei rhodesiense; assay: In Vitro inhibition of Trypanosomal 243 (KETRI)strain by the compound at a dose of 100 uM; assay type: functional
[4] = tested on: Trypanosoma brucei brucei; assay: In vitro anti trypanosomal activity against Trypanosomal 110 (EATRO)strain; assay type: functional, organism-based
MCF7 [5] = assay: In vitro Anti Neoplastic Activity against Human Breast adenocarcinoma MCF-7 Cell lines; assay type: functional, cell-based; method in brief: as §1
HT-29 [6] = assay: In vitro Anti Neoplastic Activity in Human Colon adenocarcinoma HT-29 Cell lines; assay type: functional, cell-based; method in brief: as §1
A121 [7] = assay: In vitro Anti Neoplastic Activity against Human ovarian carcinoma A121 Cell lines; assay type: functional, cell-based; method in brief: as §1
[8] = tested on: Trypanosoma brucei rhodesiense; assay: In vitro anti trypanosomal activity against Trypanosomal 243 As 10e-3 (KETRI)strain; assay type: functional, organism-based
[9] = tested on: Trypanosoma brucei rhodesiense; assay: In vitro anti trypanosomal activity against Trypanosomal 269 (KETRI)strain; assay type: functional, organism-based
[10] = tested on: Trypanosoma brucei rhodesiense; assay: In vitro anti trypanosomal activity against Trypanosomal 243 (KETRI)strain; assay type: functional, organism-based
A549 [11] = assay: In vitro Anti Neoplastic Activity against Human non small cell lung carcinoma A549 Cell lines; assay type: functional, cell-based; method in brief: as §1
MCF7 [12] = assay: In vitro Anti Neoplastic Activity against Adriamycin resistant Human Breast adenocarcinoma MCF7-Adr Cell lines; assay type: functional, cell-based; method in brief: as §1
CCRF-CEM = assay: Concentration that causes morphological changes in noninfected CEM-SS cells; assay type: functional; settings: Homo sapiens, read-out: TC50 (the source's name)
[13] = tested on: Human immunodeficiency virus 1; assay: In Vitro Anti-HIV activity in CEM cells; assay type: functional, organism-based; settings: Human immunodeficiency virus 1, CCRF-CEM
Method in brief: (§2)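 Syncytial plaque assay: log-phase CEM-SS cells were PBS-washed and plated at 50 000 per well in serum-free RPMI-1640 on poly-L-lysine-coated wells (30 min, 37 °C). They were inoculated with HIV-1 (60–90 PFU) for 120 min, then overlaid with compound in growth medium (2-fold dilutions, 0.00015–20 μM). A second overlay followed on day 3, with 5 days total. EC50 is 50% inhibition of plaque formation. TC50 is morphological change in noninfected CEM-SS cells.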

MCF7 [14] = assay: In vitro anti Neoplastic Activity against Adriamycin resistant Human Breast adenocarcinoma MCF7-Adr Cell lines; assay type: functional, cell-based; method in brief: as §1
MCF7 [15] = assay: In vitro anti Neoplastic Activity against Human Breast adenocarcinoma MCF-7 Cell lines; assay type: functional, cell-based; method in brief: as §1
A549 [16] = assay: In vitro anti Neoplastic Activity against Human non small cell lung carcinoma A549 Cell lines;Value ranges from (3-10).; assay type: functional, cell-based; method in brief: as §1
HT-29 [17] = assay: In vitro anti Neoplastic Activity in Human Colon adenocarcinoma HT-29 Cell lines;Value ranges from (3-30).; assay type: functional, cell-based; method in brief: as §1
A121 [18] = assay: In vitro anti Neoplastic Activity against Human ovarian carcinoma A121 Cell lines;Value ranges from (1-30); assay type: functional, cell-based; method in brief: as §1
L1210 [19] = assay: In vitro inhibition of AdoMetDC derived from L1210 Murine Leukemia Cells.; assay type: functional; settings: Mus musculus, read-out: ID50 (the source's name)
Mus musculus [20] = assay: Nnumber of mice cured to that of 5 treated with the compound at 50 mg/kg for 3 days; assay type: functional
Mus musculus [21] = assay: Number of mice cured to that of 5 treated with the compound at 100 mg/kg for 7 days; assay type: functional
Mus musculus [22] = assay: Number of mice cured to that of 5 treated with the compound at 10 mg/kg for 3 days; assay type: functional
Mus musculus [23] = assay: Number of mice cured to that of 5 treated with the compound at 25 mg/kg for 3 days; assay type: functional
Mus musculus [24] = assay: Number of mice cured to that of 5 treated with the compound at 25 mg/kg for 7 days; assay type: functional
Mus musculus [25] = assay: Number of mice cured to that of 5 treated with the compound at 50 mg/kg for 7 days; assay type: functional
[26] = tested on: Trypanosoma brucei brucei; assay: Mean survival days against T.b. brucei LAB 110 EATRO tested in mice administration at 100 mg/kg for 7 days.; assay type: functional
Method in brief: (§3)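 Female Swiss-Webster mice (20 g) were infected with 2.5×10^5 trypanosomes from a rat infection. Compounds were dissolved in water and given at the stated daily dose by 7 day miniosmotic pumps implanted aseptically. There were 5 mice per group. Viability was checked daily and tail-vein blood smears weekly. The value is mean survival in days. Mice were scored cured if they survived >30 days beyond untreated controls with no parasitemia.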

[27] = tested on: Trypanosoma brucei brucei; assay: Mean survival days against T.b. brucei LAB 110 EATRO tested in mice administration at 25 mg/kg for 7 days.; assay type: functional; method in brief: as §3
[28] = tested on: Trypanosoma brucei brucei; assay: Mean survival days against T.b. brucei LAB 110 EATRO tested in mice administration at 50 mg/kg for 7 days.; assay type: functional; method in brief: as §3
[29] = tested on: Trypanosoma brucei brucei; assay: Mean survival days against T.b. peritoneal administration at 10 mg/kg for 3 days.; assay type: functional
[30] = tested on: Trypanosoma brucei brucei; assay: Mean survival days against T.b. peritoneal administration at 25 mg/kg for 3 days.; assay type: functional
[31] = tested on: Trypanosoma brucei brucei; assay: Mean survival days against T.b. peritoneal administration at 50 mg/kg for 3 days.; assay type: functional
[32] = tested on: Trypanosoma brucei rhodesiense; assay: Mean survival days against T.b. rhodesiense KETRI 243 tested in mice after intra peritoneal administration at 25 mg/kg for 7 days.; assay type: functional
[33] = tested on: Trypanosoma brucei rhodesiense; assay: Mean survival days against T.b. rhodesiense KETRI 243 tested in mice after intra peritoneal administration at 50 mg/kg for 7 days.; assay type: functional
[34] = Differential selectivity as the ratio of TC50 value to that of EC50 value.; assay type: functional; method in brief: as §2
Mus musculus [35] = organism: Mus musculus; assay: Number of mice cured to that of 5 treated with the compound for 7 days
[36] = tested on: Trypanosoma brucei rhodesiense; assay: Mean survival days against T.b. rhodesiense KETRI 243 tested in mice after intra peritoneal administration at 50 mg/kg for 7 days.
L1210 [37] = assay: In vitro inhibition of AdoMetDC derived from L1210 Murine Leukemia Cells at a dose of 100 uM; assay type: functional; settings: Mus musculus

SMILES: CN(Cc1ccccc1CN)C[C@H]1OC(n2cnc3c(N)ncnc32)[C@H](O)[C@@H]1O (stereo partly drawn)
- inhibition at 100 µM (L1210 [1]): 41%
- IC50 (L1210 [2]): > 600 µM
- inhibition at 100 µM [3]: 42%
- IC50 [4]: 14 µM

SMILES: CC(=O)OC1C(CN(C)C/C=C\CN)OC(n2cnc3c(N)ncnc32)C1OC(C)=O (stereo not drawn)
- CC50 (CCRF-CEM): 12 µM
- EC50 [13]: 0.05 µM
- IC50 (MCF7 [14]): > 100 µM
- IC50 (MCF7 [15]): 51 µM
- IC50 (A549 [16]): 10 µM
- IC50 (HT-29 [17]): 30 µM
- IC50 (A121 [18]): 30 µM
- IC50 (L1210 [19]): 0.82 µM
- IC50 (L1210 [2]): 20 µM
- No. of cures (Mus musculus [20]): 5
- No. of cures (Mus musculus [21]): 4
- No. of cures (Mus musculus [22]): 4
- No. of cures (Mus musculus [23]): 4
- No. cured (Mus musculus [24]): 0
- No. of cures (Mus musculus [24]): 5
- No. cured (Mus musculus [25]): 0
- No. of cures (Mus musculus [25]): 5
- IC50 [8]: 0.054 µM
- IC50 [9]: 0.02 µM
- IC50 [4]: 0.014 µM
- IC50 [10]: 0.014 µM
- MSD [26]: 26 days
- MSD [27]: >34 days
- MSD [28]: >34 days
- MSD [29]: 17 days
- MSD [30]: 33 days
- MSD [31]: >34 days
- MSD [32]: 18 days
- MSD [33]: 21.2 days
- Ratio [34]: 240
- No. cured (Mus musculus [35]): 0
- MSD [36]: 21.2 days

SMILES: CN(C/C=C\CN)CC(CO)OC(CO)n1cnc2c(N)ncnc21 (stereo not drawn)
- IC50 (MCF7 [5]): 63 µM
- IC50 (HT-29 [6]): 112 µM
- IC50 (A121 [7]): 41 µM
- inhibition at 100 µM (L1210 [37]): 27%
- IC50 (L1210 [2]): > 600 µM
- IC50 [4]: 16 µM
- IC50 [10]: 15 µM
- IC50 (A549 [11]): > 100 µM
- IC50 (MCF7 [12]): 78 µM

The remaining lines, values ahead:

- IC50 (MCF7 [5]): > 100 µM
- IC50 (HT-29 [6]): > 100 µM
- IC50 (A121 [7]): > 100 µM
- IC50 [8]: 2.9 µM
- IC50 [9]: 3.8 µM
- IC50 [4]: 1.8 µM
- IC50 [10]: 4.6 µM
- IC50 (A549 [11]): > 100 µM
- IC50 (MCF7 [12]): > 100 µM
SMILES: CC(=O)OCC(CN(C)C/C=C\CN)OC(COC(C)=O)n1cnc2c(N)ncnc21 (stereo not drawn)

- IC50 [8]: 2 µM
- IC50 [9]: 19 µM
- IC50 [4]: 4.5 µM
- IC50 [10]: 3.8 µM
SMILES: CN(C/C=C\CN)C[C@H]1O[C@@H](n2cnc3c(N)nc(N)nc32)[C@H](O)[C@@H]1O
